In ChEMBL document CHEMBL1649139, “A novel gene, erm(41), confers inducible macrolide resistance to clinical isolates of Mycobacterium abscessus but is absent from Mycobacterium chelonae” (2009):
In brackets after ≈: the same amount, converted by molar mass.

Key:
Type in all cases: functional
[1] = test system: Mycobacteroides abscessus; assay: Antimicrobial activity against Mycobacterium abscessus isolate MAB30 at day 3 preincubated with 0.1 ug/ml erythromycin for 3 days by broth microdilution method
Method in brief: (§1)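 Clarithromycin MIC by CLSI-conforming broth microdilution. Before testing, cultures were preincubated for 3 days, either in medium alone or in clarithromycin or erythromycin (tested range 0.01–1 μg/ml). Preincubation ran for at least two generations, judged by turbidity increase. Plates were read on day 3 and on extended incubation at days 5 to 14.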

[2] = test system: Mycobacteroides abscessus; assay: Antimicrobial activity against Mycobacterium abscessus isolate MAB30 at day 7 by broth microdilution method; conditions: isolate MAB30, 168 h; method in brief: as §1
[3] = test system: Mycobacteroides abscessus; assay: Antimicrobial activity against Mycobacterium abscessus isolate MC724 at day 7 preincubated with 0.1 ug/ml erythromycin for 3 days by broth microdilution method
Method in brief: (§2)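 To test inducible resistance, cultures were preincubated for 3 days in clarithromycin or erythromycin, within 0.01–1 μg/ml. The period was set so cultures passed at least two generations, judged by turbidity increase. Clarithromycin MIC was then determined by CLSI-conforming broth microdilution and read on the stated day, from day 3 up to 14.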

[4] = test system: Mycobacteroides abscessus; assay: Antimicrobial activity against Mycobacterium abscessus isolate MC723 at day 3 preincubated with 0.1 ug/ml erythromycin for 3 days by broth microdilution method
Method in brief: (§3)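 Clarithromycin MIC by broth microdilution following CLSI guidelines. Before testing, organisms were preincubated for 3 days in medium alone or in clarithromycin or erythromycin (0.01–1 μg/ml), long enough for at least two generations judged by turbidity increase. MICs were read on day 3 and again on extended incubation out to day 14.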

[5] = test system: Mycobacteroides abscessus; assay: Antimicrobial activity against Mycobacterium abscessus isolate MC879-2 at day 7 preincubated with 0.1 ug/ml for 3 days by broth microdilution method
[6] = test system: Mycobacteroides abscessus; assay: Antimicrobial activity against Mycobacterium abscessus isolate MC1448 at day 5 preincubated with 0.1 ug/ml erythromycin for 3 days by broth microdilution method; method in brief: as §3
[7] = test system: Mycobacteroides abscessus; assay: Antimicrobial activity against Mycobacterium abscessus isolate MAB30 at day 5 preincubated with 0.1 ug/ml for 3 days by broth microdilution method; method in brief: as §1
[8] = test system: Mycobacteroides abscessus; assay: Antimicrobial activity against Mycobacterium abscessus isolate MC1448 at day 7 by broth microdilution method; conditions: isolate MC1448, 168 h; method in brief: as §3
[9] = test system: Mycobacteroides abscessus; assay: Antimicrobial activity against Mycobacterium abscessus isolate MC719 at day 7 preincubated with 0.1 ug/ml for 3 days by broth microdilution method; method in brief: as §3
[10] = test system: Mycobacteroides abscessus; assay: Antimicrobial activity against Mycobacterium abscessus isolate MC958 on day 10 by broth microdilution method; conditions: isolate MC958, 240 h
[11] = test system: Mycobacteroides abscessus; assay: Antimicrobial activity against Mycobacterium abscessus isolate MC879-2 at day 3 preincubated with 0.1 ug/ml erythromycin for 3 days by broth microdilution method
[12] = test system: Mycobacteroides abscessus; assay: Antimicrobial activity against Mycobacterium abscessus isolate MC1028 at day 7 preincubated with 0.1 ug/ml for 3 days by broth microdilution method; method in brief: as §1
[13] = test system: Mycobacteroides abscessus; assay: Antimicrobial activity against Mycobacterium abscessus isolate MC958 at day 14 preincubated with 0.1 ug/ml for 3 days by broth microdilution method; method in brief: as §2
[14] = test system: Mycobacteroides abscessus; assay: Antimicrobial activity against Mycobacterium abscessus isolate MC879 at day 14 by broth microdilution method; conditions: isolate MC879, 336 h
Method in brief: (§4)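 Clarithromycin MIC by broth microdilution following CLSI guidelines. Organisms were preincubated […], for 3 days before the assay. This allowed at least two generations, judged by the rise in turbidity. The MIC was read at the stated day, with incubation extended from day 3 to as long as 14 days.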

[15] = test system: Mycobacteroides abscessus; assay: Antimicrobial activity against Mycobacterium abscessus isolate MC1028 at day 9 preincubated with 0.1 ug/ml for 3 days by broth microdilution method; method in brief: as §1
[16] = test system: Mycobacteroides abscessus; assay: Antimicrobial activity against Mycobacterium abscessus isolate MC879 at day 7 by broth microdilution method; conditions: isolate MC879, 168 h; method in brief: as §4
[17] = test system: Mycolicibacterium smegmatis; assay: Antimicrobial activity against Mycobacterium smegmatis transformed with erm allele Mycobacterium abscessus isolate MC1028 preincubated with 2 ug/ml erythromycin for 20 to 24 hrs by broth microdilution method
[18] = test system: Mycobacteroides abscessus; assay: Antimicrobial activity against Mycobacterium abscessus isolate MC719 at day 9 by broth microdilution method; conditions: isolate MC719, 216 h; method in brief: as §3
[19] = test system: Mycobacteroides abscessus; assay: Antimicrobial activity against Mycobacterium abscessus isolate MC879 at day 9 preincubated with 0.1 ug/ml for 3 days by broth microdilution method; method in brief: as §2
[20] = test system: Mycobacteroides abscessus; assay: Antimicrobial activity against Mycobacterium abscessus isolate MC958 at day 14 by broth microdilution method; conditions: isolate MC958, 336 h; method in brief: as §4
[21] = test system: Mycobacteroides abscessus; assay: Antimicrobial activity against Mycobacterium abscessus isolate MC879 at day 5 preincubated with 0.1 ug/ml for 3 days by broth microdilution method; method in brief: as §2
[22] = test system: Mycobacteroides abscessus; assay: Antimicrobial activity against Mycobacterium abscessus isolate MC1082 at day 14 preincubated with 0.1 ug/ml erythromycin for 3 days by broth microdilution method; method in brief: as §1
[23] = test system: Mycobacteroides abscessus; assay: Antimicrobial activity against Mycobacterium abscessus isolate MC879-2 at day 3 by broth microdilution method; conditions: isolate MC879-2, 72 h
[24] = test system: Mycobacteroides abscessus; assay: Antimicrobial activity against Mycobacterium abscessus isolate MC723 at day 3 by broth microdilution method; conditions: isolate MC723, 72 h; method in brief: as §3
[25] = test system: Mycobacteroides abscessus; assay: Antimicrobial activity against Mycobacterium abscessus isolate MC719 at day 3 preincubated with 0.1 ug/ml erythromycin for 3 days by broth microdilution method; method in brief: as §3
[26] = test system: Mycobacteroides abscessus; assay: Antimicrobial activity against Mycobacterium abscessus isolate MC1028 at day 3 by broth microdilution method; conditions: isolate MC1028, 72 h; method in brief: as §1
[27] = test system: Mycobacteroides abscessus; assay: Antimicrobial activity against Mycobacterium abscessus isolate MC958 at day 5 by broth microdilution method; conditions: isolate MC958, 120 h; method in brief: as §4
[28] = test system: Mycobacteroides abscessus; assay: Antimicrobial activity against Mycobacterium abscessus isolate MC724 at day 9 preincubated with 0.1 ug/ml erythromycin for 3 days by broth microdilution method; method in brief: as §2
[29] = test system: Mycobacteroides abscessus; assay: Antimicrobial activity against Mycobacterium abscessus isolate MC879 at day 14 preincubated with 0.1 ug/ml for 3 days by broth microdilution method; method in brief: as §2
[30] = test system: Mycobacteroides abscessus; assay: Antimicrobial activity against Mycobacterium abscessus isolate MC958 on day 4 by broth microdilution method; conditions: isolate MC958, 96 h
[31] = test system: Mycobacteroides abscessus; assay: Antimicrobial activity against Mycobacterium abscessus isolate MC720 at day 5 preincubated with 0.1 ug/ml for 3 days by broth microdilution method
Method in brief: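 Clinical M. abscessus isolates were preincubated for 3 days, either in medium alone or in clarithromycin or erythromycin at 0.01 to 1 μg/ml, allowing at least two generations of growth judged by turbidity. The clarithromycin MIC was then determined by CLSI-conforming broth microdilution, with plates read on day 3 and on extended incubation (days 5 to 14).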

[32] = test system: Mycobacteroides abscessus; assay: Antimicrobial activity against Mycobacterium abscessus isolate MC723 at day 9 by broth microdilution method; conditions: isolate MC723, 216 h; method in brief: as §3
[33] = test system: Mycobacteroides abscessus; assay: Antimicrobial activity against Mycobacterium abscessus isolate MC1082 at day 3 preincubated with 0.1 ug/ml erythromycin for 3 days by broth microdilution method; method in brief: as §1
[34] = test system: Mycobacteroides abscessus; assay: Antimicrobial activity against Mycobacterium abscessus isolate MC1448 at day 7 preincubated with 0.1 ug/ml for 3 days by broth microdilution method; method in brief: as §3
[35] = test system: Mycolicibacterium smegmatis; assay: Antimicrobial activity against Mycobacterium smegmatis transformed with erm allele Mycobacterium abscessus isolate MAB30 by broth microdilution method
[36] = test system: Mycobacteroides abscessus; assay: Antimicrobial activity against Mycobacterium abscessus isolate MC720 at day 3 preincubated with 0.1 ug/ml for 3 days by broth microdilution method; method in brief: as §3

CC[C@H]1OC(=O)[C@H](C)[C@@H](O[C@H]2C[C@@](C)(OC)[C@@H](O)[C@H](C)O2)[C@H](C)[C@@H](O[C@@H]2O[C@H](C)C[C@H](N(C)C)[C@H]2O)[C@](C)(OC)C[C@@H](C)C(=O)[C@H](C)[C@@H](O)[C@]1(C)O [CLARITHROMYCIN]
MIC [1]: ≤ 0.5 µg/mL | MIC [2]: ≤ 0.5 µg/mL | MIC [3]: > 32 µg/mL | MIC [4]: ≤ 0.5 µg/mL | MIC [5]: > 32 µg/mL | MIC [6]: > 32 µg/mL | MIC [7]: ≤ 0.5 µg/mL | MIC [8]: > 32 µg/mL | MIC [9]: > 32 µg/mL | MIC [10]: 32 µg/mL (≈ 42.8 µM) | MIC [11]: > 32 µg/mL | MIC [12]: ≤ 0.5 µg/mL | MIC [13]: > 32 µg/mL | MIC [14]: > 32 µg/mL | MIC [15]: ≤ 0.5 µg/mL | MIC [16]: 8 µg/mL (≈ 10.7 µM) | MIC [17]: ≤ 0.5 µg/mL | MIC [18]: > 32 µg/mL | MIC [19]: > 32 µg/mL | MIC [20]: > 32 µg/mL | MIC [21]: 4 µg/mL (≈ 5.35 µM) | MIC [22]: ≤ 0.5 µg/mL | MIC [23]: > 32 µg/mL | MIC [24]: ≤ 0.5 µg/mL | MIC [25]: ≤ 0.5 µg/mL | MIC [26]: ≤ 0.5 µg/mL | MIC [27]: 1 µg/mL (≈ 1.34 µM) | MIC [28]: > 32 µg/mL | MIC [29]: > 32 µg/mL | MIC [30]: ≤ 2 µg/mL | MIC [31]: 4 µg/mL (≈ 5.35 µM) | MIC [32]: > 32 µg/mL | MIC [33]: ≤ 0.5 µg/mL | MIC [34]: > 32 µg/mL | MIC [35]: ≤ 0.5 µg/mL | MIC [36]: ≤ 0.5 µg/mL
